Key:
[1] = tested on: U2OS; assay: Multiplex assay against U2OS; format: toxicity, cell-based; conditions: human
Method in brief: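 On a CQ1 microscope at 37°C and 5% CO2, live cells were imaged after compound addition. They had been stained at seeding with Hoechst33342, BioTracker Green Microtubule Cytoskeleton Dye, MitoTracker Red and Annexin V Alexa Fluor 680. CellPathfinder machine-learning gating assigned cells to Hoechst high-intensity objects or normal cells, normal cells to healthy, pyknosed or fragmented nuclei, and pyknosed cells to mitotic or apoptotic. Tubulin, mitochondrial-mass and membrane-permeability phenotypes are per cents of healthy-nucleus cells.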

[2] = tested on: Fibroblast; assay: Incucyte cell viability with human fibroblast; format: toxicity, cell-based; conditions: 10 µM, compound concentration 10 uM; also: filed as whole numbers so only -1 and 0 and 1 occur
[3] = 12 h, 1 µM, compound concentration 1 uM, replicate 1
[4] = 12 h, 1 µM, compound concentration 1 uM, replicate 2
[5] = 12 h, 10 µM, compound concentration 10 uM, replicate 1
[6] = 12 h, 10 µM, compound concentration 10 uM, replicate 2
[7] = 24 h, 1 µM, compound concentration 1 uM, replicate 1
[8] = 24 h, 1 µM, compound concentration 1 uM, replicate 2
[9] = 24 h, 10 µM, compound concentration 10 uM, replicate 1
[10] = 24 h, 10 µM, compound concentration 10 uM, replicate 2
[11] = 48 h, 1 µM, compound concentration 1 uM, replicate 1
[12] = 48 h, 1 µM, compound concentration 1 uM, replicate 2
[13] = 48 h, 10 µM, compound concentration 10 uM, replicate 1
[14] = 48 h, 10 µM, compound concentration 10 uM, replicate 2

Nc1ccc(C(=O)Nc2cccc(-c3nc(N4CCOCC4)c4oc5ncccc5c4n3)c2)cn1
Population Apoptotic (%) [1, 3]: 42% | Population Fragmented Nuclei (%) [1, 3]: 20% | Population Healthy Nuclei (%) [1, 3]: 64% | Population Hoechst High Intensity Objects (%) [1, 3]: 10% | Population Mitochondria Different-Phenotype (%) [1, 3]: 36% | Population Mitotic Cells (%) [1, 3]: 57% | Population Normal (%) [1, 3]: 89% | Population Pyknosed Nuclei (%) [1, 3]: 15% | Population Tubulin-Different-Phenotype (%) [1, 3]: 54% | Total Cell Count [1, 3]: 215 | Population Apoptotic (%) [1, 4]: 9% | Population Healthy Nuclei (%) [1, 4]: 61% | Population Mitochondria Different-Phenotype (%) [1, 4]: 21% | Population Mitotic Cells (%) [1, 4]: 90% | Population Pyknosed Nuclei (%) [1, 4]: 17% | Population Tubulin-Different-Phenotype (%) [1, 4]: 28% | Total Cell Count [1, 4]: 55 | Population Apoptotic (%) [1, 5]: 56% | Population Fragmented Nuclei (%) [1, 5]: 57% | Population Healthy Nuclei (%) [1, 5]: 24% | Population Hoechst High Intensity Objects (%) [1, 5]: 21% | Population Mitochondria Different-Phenotype (%) [1, 5]: 83% | Population Mitotic Cells (%) [1, 5]: 43% | Population Normal (%) [1, 5]: 78% | Population Pyknosed Nuclei (%) [1, 5]: 18% | Population Tubulin-Different-Phenotype (%) [1, 5]: 93% | Total Cell Count [1, 5]: 191 | Population Apoptotic (%) [1, 6]: 51% | Population Fragmented Nuclei (%) [1, 6]: 62% | Population Healthy Nuclei (%) [1, 6]: 15% | Population Hoechst High Intensity Objects (%) [1, 6]: 19% | Population Mitochondria Different-Phenotype (%) [1, 6]: 76% | Population Mitotic Cells (%) [1, 6]: 48% | Population Normal (%) [1, 6]: 80% | Population Pyknosed Nuclei (%) [1, 6]: 22% | Population Tubulin-Different-Phenotype (%) [1, 6]: 90% | Total Cell Count [1, 6]: 69 | Population Apoptotic (%) [1, 7]: 46% | Population Fragmented Nuclei (%) [1, 7]: 16% | Population Healthy Nuclei (%) [1, 7]: 65% | Population Hoechst High Intensity Objects (%) [1, 7]: 7% | Population Mitochondria Different-Phenotype (%) [1, 7]: 31% | Population Mitotic Cells (%) [1, 7]: 53% | Population Normal (%) [1, 7]: 92% | Population Pyknosed Nuclei (%) [1, 7]: 17% | Population Tubulin-Different-Phenotype (%) [1, 7]: 51% | Total Cell Count [1, 7]: 221 | Population Apoptotic (%) [1, 8]: 21% | Population Fragmented Nuclei (%) [1, 8]: 28% | Population Healthy Nuclei (%) [1, 8]: 52% | Population Hoechst High Intensity Objects (%) [1, 8]: 5% | Population Mitochondria Different-Phenotype (%) [1, 8]: 42% | Population Mitotic Cells (%) [1, 8]: 78% | Population Normal (%) [1, 8]: 95% | Population Pyknosed Nuclei (%) [1, 8]: 18% | Population Tubulin-Different-Phenotype (%) [1, 8]: 27% | Total Cell Count [1, 8]: 57 | Population Apoptotic (%) [1, 9]: 80% | Population Fragmented Nuclei (%) [1, 9]: 59% | Population Healthy Nuclei (%) [1, 9]: 14% | Population Hoechst High Intensity Objects (%) [1, 9]: 23% | Population Mitochondria Different-Phenotype (%) [1, 9]: 88% | Population Mitotic Cells (%) [1, 9]: 19% | Population Normal (%) [1, 9]: 76% | Population Pyknosed Nuclei (%) [1, 9]: 26% | Population Tubulin-Different-Phenotype (%) [1, 9]: 81% | Total Cell Count [1, 9]: 201 | Population Apoptotic (%) [1, 10]: 84% | Population Fragmented Nuclei (%) [1, 10]: 60% | Population Healthy Nuclei (%) [1, 10]: 5% | Population Hoechst High Intensity Objects (%) [1, 10]: 19% | Population Mitochondria Different-Phenotype (%) [1, 10]: 100% | Population Mitotic Cells (%) [1, 10]: 15% | Population Normal (%) [1, 10]: 80% | Population Pyknosed Nuclei (%) [1, 10]: 34% | Population Tubulin-Different-Phenotype (%) [1, 10]: 100% | Total Cell Count [1, 10]: 80 | Population Apoptotic (%) [1, 11]: 57% | Population Fragmented Nuclei (%) [1, 11]: 18% | Population Healthy Nuclei (%) [1, 11]: 60% | Population Hoechst High Intensity Objects (%) [1, 11]: 9% | Population Mitochondria Different-Phenotype (%) [1, 11]: 28% | Population Mitotic Cells (%) [1, 11]: 42% | Population Normal (%) [1, 11]: 90% | Population Pyknosed Nuclei (%) [1, 11]: 21% | Population Tubulin-Different-Phenotype (%) [1, 11]: 45% | Total Cell Count [1, 11]: 240 | Population Apoptotic (%) [1, 12]: 25% | Population Fragmented Nuclei (%) [1, 12]: 28% | Population Healthy Nuclei (%) [1, 12]: 53% | Population Hoechst High Intensity Objects (%) [1, 12]: 7% | Population Mitochondria Different-Phenotype (%) [1, 12]: 22% | Population Mitotic Cells (%) [1, 12]: 75% | Population Normal (%) [1, 12]: 92% | Population Pyknosed Nuclei (%) [1, 12]: 17% | Population Tubulin-Different-Phenotype (%) [1, 12]: 24% | Total Cell Count [1, 12]: 56 | Population Fragmented Nuclei (%) [1, 13]: 62% | Population Healthy Nuclei (%) [1, 13]: 5% | Population Hoechst High Intensity Objects (%) [1, 13]: 23% | Population Mitochondria Different-Phenotype (%) [1, 13]: 76% | Population Normal (%) [1, 13]: 76% | Population Pyknosed Nuclei (%) [1, 13]: 31% | Population Tubulin-Different-Phenotype (%) [1, 13]: 66% | Total Cell Count [1, 13]: 244 | Population Apoptotic (%) [1, 14]: 91% | Population Fragmented Nuclei (%) [1, 14]: 65% | Population Healthy Nuclei (%) [1, 14]: 8% | Population Hoechst High Intensity Objects (%) [1, 14]: 16% | Population Mitochondria Different-Phenotype (%) [1, 14]: 100% | Population Mitotic Cells (%) [1, 14]: 8% | Population Normal (%) [1, 14]: 83% | Population Pyknosed Nuclei (%) [1, 14]: 26% | Population Tubulin-Different-Phenotype (%) [1, 14]: 100% | Total Cell Count [1, 14]: 98 | Growth Rate ([2]; 0 h, replicate number 1, timepoint 0 hours): 0 | Growth Rate ([2]; 6 h, replicate number 1, timepoint 6 hours): 0 | Growth Rate ([2]; 12 h, replicate number 1, timepoint 12 hours): 0 | Growth Rate ([2]; 18 h, replicate number 1, timepoint 18 hours): 0 | Growth Rate ([2]; 18 h, replicate number 2, timepoint 18 hours): 1 | Growth Rate ([2]; 24 h, replicate number 1, timepoint 24 hours): 0

— ChEMBL document CHEMBL4689842, “EUbOPEN Chemogenomics Library wave 1” (2021)
